Source: ChEMBL document CHEMBL3351720, “Design, synthesis and evaluation of benzoisothiazolones as selective inhibitors of PHOSPHO1” (Bioorg Med Chem Lett, 2014)
pIC50: −log10 of the molar value. In brackets after ≈: the same amount, converted by molar mass.

How the values were obtained:
[1] = target: T1, Phosphoethanolamine/phosphocholine phosphatase (Homo sapiens, UniProt Q8TCT1); assay: Inhibition of PHOSPHO1 phosphoethanolamine activity (unknown origin) assessed as amount of inorganic phosphate release after 30 mins
T1 sequence (Q8TCT1 whole entry): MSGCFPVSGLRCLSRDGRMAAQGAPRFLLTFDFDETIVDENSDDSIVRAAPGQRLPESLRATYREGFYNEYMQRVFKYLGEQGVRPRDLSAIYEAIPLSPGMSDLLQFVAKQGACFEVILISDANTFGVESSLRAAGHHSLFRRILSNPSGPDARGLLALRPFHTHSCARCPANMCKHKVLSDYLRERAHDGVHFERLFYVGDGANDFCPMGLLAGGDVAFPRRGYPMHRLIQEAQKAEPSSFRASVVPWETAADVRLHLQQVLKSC

[2] = target: T2, Mannose-6-phosphate isomerase (Homo sapiens, UniProt P34949); assay: Inhibition of phosphomannose isomerase (unknown origin)
T2 sequence (P34949 whole entry): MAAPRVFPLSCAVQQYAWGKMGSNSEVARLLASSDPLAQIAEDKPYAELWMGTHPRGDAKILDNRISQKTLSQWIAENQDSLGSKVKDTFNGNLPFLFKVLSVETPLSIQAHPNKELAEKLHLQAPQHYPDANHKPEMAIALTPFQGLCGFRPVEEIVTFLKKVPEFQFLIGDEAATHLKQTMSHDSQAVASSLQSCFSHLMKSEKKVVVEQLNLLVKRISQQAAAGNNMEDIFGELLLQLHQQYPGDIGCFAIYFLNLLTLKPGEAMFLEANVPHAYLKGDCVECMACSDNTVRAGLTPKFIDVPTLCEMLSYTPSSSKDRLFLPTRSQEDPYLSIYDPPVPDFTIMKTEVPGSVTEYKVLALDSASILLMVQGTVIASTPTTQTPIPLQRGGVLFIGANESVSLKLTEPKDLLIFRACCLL

[3] = target: T3, Phosphomannomutase 2 (Homo sapiens, UniProt O15305); assay: Inhibition of PMM2 (unknown origin)
T3 sequence (O15305 whole entry): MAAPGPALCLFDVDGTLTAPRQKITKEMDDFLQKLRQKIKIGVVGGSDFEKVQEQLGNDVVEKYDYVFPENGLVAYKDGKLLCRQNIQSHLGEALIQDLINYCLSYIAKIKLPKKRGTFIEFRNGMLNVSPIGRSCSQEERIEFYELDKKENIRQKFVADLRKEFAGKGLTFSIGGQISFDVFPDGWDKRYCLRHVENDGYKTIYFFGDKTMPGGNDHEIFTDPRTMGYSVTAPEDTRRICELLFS

[4] = Aqueous solubility of the compound in pH 5 pION buffer by UV kinetic solubility method; assay type: physicochemical
Procedure, shortened: (§1)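 Kinetic solubility in pION's buffer at pH 5.0, 6.2 or 7.4, reported in µg/ml. Part of an in vitro ADME panel.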

[5] = Aqueous solubility of the compound in pH 6.2 pION buffer by UV kinetic solubility method; assay type: physicochemical; procedure, shortened: as §1
[6] = Aqueous solubility of the compound in pH 7.4 pION buffer by UV kinetic solubility method; assay type: physicochemical; procedure, shortened: as §1
[7] = Permeability of the compound at donor pH 5.0 and acceptor pH 7.4 by PAMPA; assay type: ADME
Procedure, shortened: (§2)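 PAMPA with the acceptor compartment at pH 7.4 and the donor at pH 5.0, 6.2 or 7.4. Permeability reported as ×10^-6 cm/s. Part of an in vitro ADME panel.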

[8] = Permeability of the compound at donor pH 6.2 and acceptor pH 7.4 by PAMPA; assay type: ADME; procedure, shortened: as §2
[9] = Permeability of the compound at donor pH 7.4 and acceptor pH 7.4 by PAMPA; assay type: ADME; procedure, shortened: as §2
[10] = Plasma protein binding in human at 10 uM by LC-MS analysis; assay type: ADME, cell-free; settings: read-out: PPB (converted)
Procedure, shortened: (§3)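 Read-out was % of compound bound in human or mouse plasma, each tested at 1 µM and 10 µM.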

[11] = Plasma protein binding in mouse at 1 uM by LC-MS analysis; assay type: ADME, cell-free; settings: read-out: PPB (converted); procedure, shortened: as §3
[12] = Plasma protein binding in mouse at 10 uM by LC-MS analysis; assay type: ADME, cell-free; settings: read-out: PPB (converted); procedure, shortened: as §3
[13] = Cytotoxicity against human Fa2N-4 cells after 24 hrs by ATP-lite 1-step assay; assay type: cell-based; settings: fa2n-4, 24 h, read-out: LC50 (the source's name)
[14] = Metabolic stability in human plasma assessed as compound remaining at 1 x pH7.4 PBS measured at 3 hrs by LC-MS/MS analysis; assay type: ADME, cell-free; settings: pH 7.4, read-out: Stability
Procedure, shortened: (§4)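 Stability of each analogue was reported as % of compound remaining. For liver microsomes this was after 1 hr, with runs with and without NADPH. For plasma this was after 3 hrs in plasma mixed 1:1 with 1× PBS, pH 7.4. Both human and mouse matrices were used.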

[15] = Metabolic stability in human plasma assessed as compound remaining at 1:1 1 x pH7.4 PBS measured at 3 hrs by LC-MS/MS analysis; assay type: ADME, cell-free; settings: pH 7.4, read-out: Stability; procedure, shortened: as §4
[16] = Metabolic stability in mouse plasma assessed as compound remaining at 1 x pH7.4 PBS measured at 3 hrs by LC-MS/MS analysis; assay type: ADME, cell-free; settings: pH 7.4, read-out: Stability; procedure, shortened: as §4
[17] = Metabolic stability in mouse plasma assessed as compound remaining at 1:1 1 x pH7.4 PBS measured at 3 hrs by LC-MS/MS analysis; assay type: ADME, cell-free; settings: pH 7.4, read-out: Stability; procedure, shortened: as §4
[18] = Metabolic stability in human liver microsomes measured at 1 uM after 1 hr at pH 7.4 by LC-MS/MS analysis; assay type: ADME; settings: read-out: Stability; procedure, shortened: as §4
[19] = Metabolic stability in mouse liver microsomes measured at 1 uM after 1 hr at pH 7.4 by LC-MS/MS analysis; assay type: ADME; settings: read-out: Stability; procedure, shortened: as §4
[20] = Plasma protein binding in human at 1 uM by LC-MS analysis; assay type: ADME, cell-free; settings: read-out: PPB (converted); procedure, shortened: as §3
[21] = Metabolic stability in human liver microsomes measured at 1 uM after 1 hr at pH 7.4 by LC-MS/MS analysis in absence of NADPH; assay type: ADME; settings: read-out: Stability; procedure, shortened: as §4
[22] = Metabolic stability in mouse liver microsomes measured at 1 uM after 1 hr at pH 7.4 by LC-MS/MS analysis in absence of NADPH; assay type: ADME; settings: read-out: Stability; procedure, shortened: as §4
[23] = target: T4, Ectonucleotide pyrophosphatase/phosphodiesterase family member 1 (Homo sapiens, UniProt P22413); assay: Inhibition of NPP1 (unknown origin)
T4 sequence (P22413 whole entry): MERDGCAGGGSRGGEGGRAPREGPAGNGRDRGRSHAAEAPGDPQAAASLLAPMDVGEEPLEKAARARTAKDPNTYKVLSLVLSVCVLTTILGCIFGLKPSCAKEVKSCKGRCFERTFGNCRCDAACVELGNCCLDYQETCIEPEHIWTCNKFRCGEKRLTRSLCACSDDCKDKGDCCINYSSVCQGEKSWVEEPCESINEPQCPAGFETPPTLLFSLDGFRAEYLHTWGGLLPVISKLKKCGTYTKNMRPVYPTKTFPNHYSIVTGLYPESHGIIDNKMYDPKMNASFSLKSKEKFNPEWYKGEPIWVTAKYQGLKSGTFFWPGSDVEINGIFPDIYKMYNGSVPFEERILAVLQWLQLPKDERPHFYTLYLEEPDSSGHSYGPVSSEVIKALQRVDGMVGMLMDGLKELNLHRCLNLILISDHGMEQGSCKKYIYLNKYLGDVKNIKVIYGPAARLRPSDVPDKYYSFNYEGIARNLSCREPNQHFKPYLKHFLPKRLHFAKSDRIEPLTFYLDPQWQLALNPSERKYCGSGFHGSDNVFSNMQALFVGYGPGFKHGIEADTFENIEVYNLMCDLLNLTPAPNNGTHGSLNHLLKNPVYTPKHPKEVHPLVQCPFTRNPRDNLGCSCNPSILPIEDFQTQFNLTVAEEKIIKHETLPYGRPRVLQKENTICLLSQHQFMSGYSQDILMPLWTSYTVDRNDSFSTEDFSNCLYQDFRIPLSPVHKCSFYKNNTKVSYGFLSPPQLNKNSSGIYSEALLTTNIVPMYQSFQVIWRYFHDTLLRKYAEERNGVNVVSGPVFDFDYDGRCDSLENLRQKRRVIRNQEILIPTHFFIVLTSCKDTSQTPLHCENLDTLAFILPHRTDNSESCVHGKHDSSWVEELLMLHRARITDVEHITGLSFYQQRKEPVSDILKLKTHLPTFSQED

[24] = Inhibition of Streptococcus pneumoniae diphosphomevalonate decarboxylase assessed as conversion of (R)-5-diphosphomevalonate to ADP by fluorometry
[25] = target: T5, Alkaline phosphatase, tissue-nonspecific isozyme (Homo sapiens, UniProt P05186)
T5 sequence (P05186 whole entry): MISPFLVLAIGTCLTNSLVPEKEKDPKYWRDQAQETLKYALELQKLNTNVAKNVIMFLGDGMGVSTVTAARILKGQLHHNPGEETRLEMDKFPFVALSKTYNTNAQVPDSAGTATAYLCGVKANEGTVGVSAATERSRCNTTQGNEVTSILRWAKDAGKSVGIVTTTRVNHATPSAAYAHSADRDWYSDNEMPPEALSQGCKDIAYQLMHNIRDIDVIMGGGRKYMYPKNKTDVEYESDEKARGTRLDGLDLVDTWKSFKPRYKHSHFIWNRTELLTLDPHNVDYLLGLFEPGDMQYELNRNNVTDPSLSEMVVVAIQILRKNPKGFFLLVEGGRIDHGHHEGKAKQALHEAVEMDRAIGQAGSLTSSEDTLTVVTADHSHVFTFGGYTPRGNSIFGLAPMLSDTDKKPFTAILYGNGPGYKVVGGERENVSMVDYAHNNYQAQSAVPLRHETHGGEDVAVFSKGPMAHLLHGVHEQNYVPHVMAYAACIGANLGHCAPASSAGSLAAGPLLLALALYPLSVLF

| SMILES | pIC50 [1] | pIC50 [3] | solubility kinetic [4] [µg/mL] | solubility kinetic [5] [µg/mL] | solubility kinetic [6] [µg/mL] | permeability [7] [×10⁻⁶ cm/s] | permeability [8] [×10⁻⁶ cm/s] | permeability [9] [×10⁻⁶ cm/s] | fraction unbound at 10 µM [10] | fraction unbound at 1 µM [11] | fraction unbound at 10 µM [12] | CC50 [13] [µM] | remaining at 3 h [14] [%] | remaining at 3 h [15] [%] | remaining at 3 h [16] [%] | remaining at 3 h [17] [%] | remaining at 1 h, 1 µM [18] [%] | remaining at 1 h, 1 µM [19] [%] | also measured |
| --- | --- | --- | --- | --- | --- | --- | --- | --- | --- | --- | --- | --- | --- | --- | --- | --- | --- | --- | --- |
| Cc1ccc(-n2sc3ccccc3c2=O)cc1 | 5.89 | < 4.52 | – | – | – | – | – | – | – | – | – | – | – | – | – | – | – | – | pIC50 [2]: 5.41 |
| O=c1c2ccccc2sn1-c1cc(S(=O)(=O)N2CCOCC2)ccc1N1CCCC1 | 5.12 | – | – | – | – | – | – | – | – | – | – | – | – | – | – | – | – | – | – |
| CN(C)S(=O)(=O)c1cccc(-n2sc3ccccc3c2=O)c1 | – | – | 23.4 (≈ 70 µM) | 24.6 (≈ 73.6 µM) | 23.8 (≈ 71.2 µM) | 781 | 817 | 777 | 0.435 | 0.644 | 0.659 | > 50 | 11.4 | 32.3 | 65.3 | 40 | 72.4 | 100 | – |
| O=C(O)c1cccc(-n2sc3ccccc3c2=O)c1 | – | – | > 27 | > 27 | > 27 | 157 | 18 | < 4.4 | 0.406 | 0.812 | 0.699 | > 50 | 50.2 | 55.5 | 100 | 71.2 | 100 | 100 | – |
| COC(=O)c1cccc(-n2sc3ccccc3c2=O)c1 | – | 4.92 | 12.6 (≈ 44.2 µM) | 18.9 (≈ 66.2 µM) | 20.8 (≈ 72.9 µM) | 1294 | 1231 | 1300 | 0.427 | 0.52 | 0.624 | > 50 | 15.4 | 49.3 | 59.6 | 55.2 | 72.4 | 45.9 | fraction unbound at 1 µM [20]: 0.588; remaining at 1 h, 1 µM [21]: 31.5%; remaining at 1 h, 1 µM [22]: 44.6% |
| O=c1c2ccccc2sn1-c1cc(S(=O)(=O)N2CCOCC2)ccc1N1CCOCC1 | 5.92 | – | – | – | – | – | – | – | – | – | – | – | – | – | – | – | – | – | – |
| Cc1ccc(-n2sc3ccccc3c2=O)cc1S(=O)(=O)N1CCCCC1 | – | 4.96 | – | – | – | – | – | – | – | – | – | – | – | – | – | – | – | – | – |
| Cc1ccc(C)c(-n2sc3ccccc3c2=O)c1 | 5.40 | < 4.70 | – | – | – | – | – | – | – | – | – | – | – | – | – | – | – | – | – |
| O=c1c2ccccc2sn1-c1ccc(F)cc1 | – | < 4.70 | – | – | – | – | – | – | – | – | – | – | – | – | – | – | – | – | pIC50 [2]: 5.47 |
| CN(C)C(=O)c1cccc(-n2sc3ccccc3c2=O)c1 | – | – | > 30 | > 30 | > 30 | 94 | 92 | 97 | 0.558 | 0.52 | 0.533 | > 50 | 18.9 | 60 | 76.2 | 56.9 | 45.7 | 56.6 | fraction unbound at 1 µM [20]: 0.587; pIC50 [23]: < 4.52; pIC50 [24]: 4.62; pIC50 [25]: < 4.00 |
| O=c1c2ccccc2sn1-c1cccc(Cl)c1 | – | < 4.52 | – | – | – | – | – | – | – | – | – | – | – | – | – | – | – | – | – |
